Values after ≈ are worked out from the molar mass of the structure shown.
Tests used:
Salmonella typhimurium [1] = experiment: Antibacterial activity against Salmonella typhimurium ATCC 14028 measured after 24 hrs; assay type: functional, Salmonella enterica subsp. enterica serovar Typhimurium; conditions: Salmonella enterica, ATCC 14028, 24 h
Method in brief: (§1)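 Broth microdilution adapted from NCCLS. Mid-log bacteria were diluted in MHB to a final (0.5–1) × 10^5 CFU mL−1. Peptides were serially diluted in 0.2% BSA and mixed with an equal volume of cells. After 24 h at 37 °C, MIC was read at A492 as the lowest concentration inhibiting 95% of growth. At least three independent experiments, each with three technical replicates.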

[2] = system: Staphylococcus epidermidis; experiment: Bactericidal activity against Staphylococcus epidermidis ATCC 12228 incubated for 24 hrs followed by replating on agar plate and measured after overnight incubation; assay type: functional; conditions: ATCC 12228, 24 h, read-out: MBC>99.9
Method in brief: (§2)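 Mid-log bacteria diluted in MHB to (0.5–1) × 10^5 CFU/mL and mixed 1:1 with peptide serially diluted in 0.2% BSA. After 24 h at 37 °C, 50 μL of each mixture was plated on agar and incubated overnight. MBC taken as the lowest concentration killing >99.9% of cells. At least three independent experiments, each with three technical replicates.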

Escherichia coli [3] = experiment: Antibacterial activity against Escherichia coli ATCC 25922 measured after 18 to 24 hrs in presence of FeCl3; assay type: functional
Staphylococcus aureus [4] = experiment: Antibacterial activity against Staphylococcus aureus ATCC 29213 measured after 18 to 24 hrs in presence of CaCl2; assay type: functional
Salmonella typhimurium [5] = experiment: Antibacterial activity against Salmonella typhimurium C7731 measured after 24 hrs; assay type: functional, Salmonella enterica subsp. enterica serovar Typhimurium; conditions: Salmonella enterica, C7731, 24 h; method in brief: as §1
Candida albicans [6] = experiment: Antifungal activity against Candida albicans cgmcc2.2086 measured after 48 hrs in presence of CaCl by broth microdilution method; assay type: functional; conditions: cgmcc2.2086, 48 h
Candida albicans [7] = experiment: Antifungal activity against Candida albicans cgmcc2.2086 measured after 48 hrs in presence of NH4Cl by broth microdilution method; assay type: functional; conditions: cgmcc2.2086, 48 h
Escherichia coli [8] = experiment: Antibacterial activity against Escherichia coli ATCC 25922 measured after 18 to 24 hrs in presence of KCl; assay type: functional
Staphylococcus aureus [9] = experiment: Bactericidal activity against Staphylococcus aureus ATCC 25923 incubated for 24 hrs followed by replating on agar plate and measured after overnight incubation; assay type: functional; conditions: ATCC 25923, 24 h, read-out: MBC>99.9
Method in brief: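 After the 24 h, 37 °C MHB microdilution MIC assay, 50 μL from each well was plated on agar and incubated overnight. MBC taken as lowest peptide concentration killing >99.9% of cells. At least three independent experiments, each with three technical replicates.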

Escherichia coli [10] = experiment: Bactericidal activity against Escherichia coli 078 incubated for 24 hrs followed by replating on agar plate and measured after overnight incubation; assay type: functional; conditions: Escherichia coli, 078, 24 h; read-out: MBC>99.9
Method in brief: (§3)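 After the 24 h, 37 °C MHB microdilution (0.5–1 × 10^5 CFU mL−1 inoculum, peptides diluted in 0.2% BSA), 50 μL from each well was plated on agar and incubated overnight. MBC was taken as the lowest concentration killing >99.9% of cells. Three or more independent experiments, each with triplicate technical replicates.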

[11] = Therapeutic index, ratio of MHC10 for hemolytic activity in human RBC to MIC95 against Staphylococcus epidermidis ATCC 12228; assay type: toxicity; conditions: human red blood cells (erythrocytes), read-out: TI
Method in brief: (§4)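 Therapeutic index = MHC divided by MIC. MHC is the lowest concentration giving >10% lysis of human RBC (1 h, 37 °C, 1-128 µM, A576). MIC is 95% growth inhibition by broth microdilution: bacteria in MHB 24 h at 37 °C; Candida in MOPS-buffered RPMI 1640 at (0.5–1) × 10^3 CFU mL−1, 48 h at 28 °C.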

Escherichia coli [12] = experiment: Bactericidal activity against Escherichia coli ATCC 25922 incubated for 24 hrs followed by replating on agar plate and measured after overnight incubation; assay type: functional; conditions: ATCC 25922, 24 h, read-out: MBC>99.9; method in brief: as §3
[13] = Therapeutic index, ratio of MHC10 for hemolytic activity in human RBC to MIC95 against Staphylococcus aureus ATCC 29213; assay type: toxicity; conditions: human red blood cells (erythrocytes), read-out: TI; method in brief: as §4
Erythrocyte = experiment: Hemolytic activity in human RBC measured after 1 hr; assay type: ADME, cell-based
Method in brief: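 Fresh healthy-donor human erythrocytes at ~1% (v/v) in PBS pH 7.4, mixed 1:1 with peptide (1–128 µM), 1 h at 37 °C. After centrifugation at 1000×g, supernatant hemoglobin read at 576 nm. Untreated cells set 0% and 0.1% Triton X-100 set 100%. MHC defined as the concentration giving >10% hemolysis. Three or more independent experiments, triplicates.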

Candida albicans [14] = experiment: Antifungal activity against Candida albicans cgmcc2.2086 measured after 48 hrs by broth microdilution method; assay type: functional; conditions: cgmcc2.2086, 48 h
Method in brief: (§5)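 Modified CLSI M27-A2 microdilution. Yeast colonies were diluted in MOPS-buffered RPMI 1640 to a final (0.5–1) × 10^3 CFU mL−1 and mixed with an equal volume of peptide serially diluted in 0.2% BSA. After 48 h at 28 °C, MIC was read at A492 as the lowest concentration inhibiting 95% of growth. At least three independent experiments, each with three technical replicates.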

Escherichia coli [15] = experiment: Bactericidal activity against Escherichia coli K99 incubated for 24 hrs followed by replating on agar plate and measured after overnight incubation; assay type: functional; conditions: K99, 24 h, read-out: MBC>99.9; method in brief: as §2
Escherichia coli [16] = experiment: Antibacterial activity against Escherichia coli UB1005 measured after 24 hrs; assay type: functional; conditions: UB1005, 24 h; method in brief: as §1
Staphylococcus aureus [17] = experiment: Antibacterial activity against Staphylococcus aureus ATCC 29213 measured after 18 to 24 hrs in presence of FeCl3; assay type: functional
Salmonella typhimurium [18] = experiment: Bactericidal activity against Salmonella typhimurium C7731 incubated for 24 hrs followed by replating on agar plate and measured after overnight incubation; assay type: functional, Salmonella enterica subsp. enterica serovar Typhimurium; conditions: Salmonella enterica, C7731, 24 h; read-out: MBC>99.9; method in brief: as §2
Staphylococcus aureus [19] = experiment: Antibacterial activity against Staphylococcus aureus ATCC 29213 measured after 18 to 24 hrs in presence of NaCl; assay type: functional
Candida parapsilosis = experiment: Antifungal activity against Candida parapsilosis cgmcc2.3989 measured after 48 hrs by broth microdilution method; assay type: functional; conditions: Lodderomyces parapsilosis, cgmcc2.3989, 48 h; method in brief: as §5
Escherichia coli [20] = experiment: Antibacterial activity against Escherichia coli K99 measured after 24 hrs; assay type: functional; conditions: K99, 24 h; method in brief: as §1
Staphylococcus aureus [21] = experiment: Antibacterial activity against methicillin-resistant Staphylococcus aureus ATCC 43300 measured after 24 hrs; assay type: functional; conditions: ATCC 43300, 24 h
Method in brief: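 Broth microdilution modified from NCCLS. Mid-log bacteria at (0.5–1) × 10^5 CFU mL−1 in MHB, mixed with peptides serially diluted in 0.2% BSA. Incubated 24 h at 37 °C, read at A492. MIC taken as lowest concentration giving 95% growth inhibition. At least three independent experiments, each with three technical replicates.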

Escherichia coli [22] = experiment: Antibacterial activity against Escherichia coli ATCC 25922 measured after 18 to 24 hrs in presence of NaCl; assay type: functional
Escherichia coli [23] = experiment: Antibacterial activity against Escherichia coli 078 measured after 24 hrs; assay type: functional; conditions: Escherichia coli, 078, 24 h; method in brief: as §1
Candida albicans [24] = experiment: Antifungal activity against Candida albicans cgmcc2.2086 measured after 48 hrs in presence of NaCl by broth microdilution method; assay type: functional; conditions: cgmcc2.2086, 48 h
Candida albicans [25] = experiment: Antifungal activity against Candida albicans cgmcc2.2086 measured after 48 hrs in presence of FeCl by broth microdilution method; assay type: functional; conditions: cgmcc2.2086, 48 h

Row | Molecule | MIC95 (Salmonella typhimurium [1]) [µM] | MBC [2] [µM] | MIC95 (Escherichia coli [3]) [µM] | MIC95 (Staphylococcus aureus [4]) [µM] | MIC95 (Salmonella typhimurium [5]) [µM] | MIC95 (Candida albicans [6]) [µM] | MIC95 (Candida albicans [7]) [µM] | MIC95 (Escherichia coli [8]) [µM] | MBC (Staphylococcus aureus [9]) [µM] | MBC (Escherichia coli [10]) [µM] | selectivity ratio [11] | MBC (Escherichia coli [12]) [µM] | selectivity ratio [13] | MHC10 (Erythrocyte) [µM] | MIC95 (Candida albicans [14]) [µM] | MBC (Escherichia coli [15]) [µM] | MIC95 (Escherichia coli [16]) [µM] | MIC95 (Staphylococcus aureus [17]) [µM] | MBC (Salmonella typhimurium [18]) [µM] | MIC95 (Staphylococcus aureus [19]) [µM] | further results
1 | CC[C@H](C)[C@H](NC(=O)CN)C(=O)NCC(=O)N[C@@H](C)C(=O)N[C@H](C(=O)N[C@@H](CC(C)C)C(=O)N[C@@H](CCCCN)C(=O)N[C@H](C(=O)N[C@@H](CC(C)C)C(=O)N[C@H](C(=O)N[C@H](C(=O)NCC(=O)N[C@@H](CC(C)C)C(=O)N1CCC[C@H]1C(=O)N[C@@H](C)C(=O)N[C@@H](CC(C)C)C(=O)N[C@H](C(=O)N[C@@H](CO)C(=O)N[C@@H](Cc1c[nH]c2ccccc12)C(=O)N[C@H](C(=O)N[C@@H](CCCCN)C(=O)N[C@@H](CCCNC(=N)N)C(=O)N[C@@H](CCCCN)C(=O)N[C@@H](CCCNC(=N)N)C(=O)N[C@@H](CCC(N)=O)C(=O)N[C@@H](CCC(N)=O)C(N)=O)[C@@H](C)CC)[C@@H](C)CC)[C@@H](C)O)[C@@H](C)O)C(C)C)C(C)C [MELITTIN] | 2 (≈ 5.69 µg/mL) | 4 (≈ 11.4 µg/mL) | 2 | 8 | 2 (≈ 5.69 µg/mL) | 8 | 4 | 2 | 8 (≈ 22.8 µg/mL) | 2 (≈ 5.69 µg/mL) | 0.35 | 4 (≈ 11.4 µg/mL) | 0.35 | 1 | 4 (≈ 11.4 µg/mL) | 2 (≈ 5.69 µg/mL) | 2 (≈ 5.69 µg/mL) | 4 | 4 (≈ 11.4 µg/mL) | 8 | MIC95 (Candida parapsilosis): 2 µM (≈ 5.69 µg/mL); MIC95 (Escherichia coli [20]): 2 µM (≈ 5.69 µg/mL); MIC95 (Staphylococcus aureus [21]): 1 µM (≈ 2.85 µg/mL); MIC95 (Escherichia coli [22]): 4 µM; MIC95 (Escherichia coli [23]): 2 µM (≈ 5.69 µg/mL); MIC95 (Candida albicans [24]): 8 µM; MIC95 (Candida albicans [25]): 4 µM
2 | H-AARIILRTRFR-NH2 | 16 | 32 | 16 | 64 | 16 | > 128 | > 128 | 32 | 32 | 8 | 16 | 16 | 16 | > 128 | 128 | 8 | 4 | 16 | 32 | > 128 | MIC95 (Candida parapsilosis): 64 µM; MIC95 (Escherichia coli [20]): 4 µM; MIC95 (Staphylococcus aureus [21]): 16 µM; MIC95 (Escherichia coli [22]): > 128 µM; MIC95 (Escherichia coli [23]): 4 µM; MIC95 (Candida albicans [24]): > 128 µM; MIC95 (Candida albicans [25]): > 128 µM
3 | H-AARIILRYRFR-NH2 | 8 | 4 | 16 | 64 | 4 | 128 | 64 | 32 | 16 | 4 | 64 | 16 | 64 | > 128 | 32 | 8 | 4 | 4 | 8 | > 128 | MIC95 (Candida parapsilosis): 64 µM; MIC95 (Escherichia coli [20]): 4 µM; MIC95 (Staphylococcus aureus [21]): 4 µM; MIC95 (Escherichia coli [22]): > 128 µM; MIC95 (Escherichia coli [23]): 4 µM; MIC95 (Candida albicans [24]): 128 µM; MIC95 (Candida albicans [25]): 64 µM
4 | H-AARIILRLRFR-NH2 | 4 | 4 | 8 | 4 | 4 | 32 | 8 | 8 | 4 | 8 | 128 | 8 | 128 | > 128 | 8 | 4 | 4 | 4 | 8 | 16 | MIC95 (Candida parapsilosis): 4 µM; MIC95 (Escherichia coli [20]): 2 µM; MIC95 (Staphylococcus aureus [21]): 2 µM; MIC95 (Escherichia coli [22]): 64 µM; MIC95 (Escherichia coli [23]): 4 µM; MIC95 (Candida albicans [24]): 32 µM; MIC95 (Candida albicans [25]): 8 µM

From ChEMBL document CHEMBL4350958, “Rational Design of Short Peptide Variants by Using Kunitzin-RE, an Amphibian-Derived Bioactivity Peptide, for Acquired Potent Broad-Spectrum Antimicrobial and Improved Therapeutic Potential of Commensalism Coinfection of Pathogens” (J Med Chem, 2019)
